For test [1], the species on record is Canis familiaris. Description: Activity ratio ED50 of diarrhea to ED50 of antisecretory in histamine -stimulated gastric fistula dogs. The format is functional, Canis lupus familiaris, Stomach. A digest of the protocol:
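Ratio of the 8-h rat diarrhea ED50 to the dog antisecretory ED50. Diarrhea: fasted (24 h) male Charles River rats (210–230 g; n = 6–12) given logarithmically graded oral doses and scored all-or-none hourly to 8 h, with ED50 from a maximum-likelihood logistic model. Antisecretory ED50: intragastric dosing in histamine-infused gastric fistula dogs, from 4-h acid output.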

Test [2] relates to Canis familiaris. Description: Tested for relative antisecretory potency in histamine-stimulated gastric fistula dogs by intragastric administration. As to conditions: Canis lupus familiaris, Stomach, po. The format is functional. A digest of the protocol: (§1)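 Gastric fistula beagles given drug intragastrically, then histamine infused at 15 µg kg-1 h-1. Total acid output collected over 4 h by NaOH titration to pH 7.0, and percent inhibition curves built. Relative antisecretory potency and its limits were computed by bioassay statistical analysis of these dose-response data.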

In test [3] the test system is Canis familiaris. Description: Tested for gastric antisecretory activity in histamine-stimulated gastric fistula dogs by intragastric administration. As to conditions: Canis lupus familiaris, Stomach, po. The format is functional. The essentials:
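Conscious adult female beagles (6–12 kg) with simple gastric fistulas, fasted 18 h. After a 30-min basal period, drug given intragastrically via dosing plug with cannula closed 30 min, then histamine infused at 15 µg kg-1 h-1. Juice collected every 30 min for 4 h and titrated with 0.1 N NaOH to pH 7.0. ED50 is 50% inhibition of 4-h total acid output, from three-dose curves.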

Test [4] relates to Canis familiaris. Description: Tested for gastric antisecretory activity in histamine-stimulated Heidenhain pouch dogs by intravenous administration. The format is functional. The conditions noted are these: Canis lupus familiaris, Stomach.
For test [5], the system named is Canis familiaris. Description: Tested for relative antisecretory potency in histamine-stimulated gastric fistula dogs by intragastric administration; value ranges from (0.53-1.76). The format is functional. As to conditions: Canis lupus familiaris, Stomach, po. A digest of the protocol: as §1
Test [6] deals with Canis familiaris. Description: Tested for relative antisecretory potency in histamine-stimulated gastric fistula dogs by intragastric administration; value ranges from (0.13-0.48). The format is functional. As to conditions: Canis lupus familiaris, Stomach, po. The essentials:
as §1

Our source for the Ratio, relative potency and ED50 values is ChEMBL document CHEMBL1123858, “Synthesis and gastrointestinal pharmacology of a 3E,5Z diene analogue of misoprostol” (1987).

By ED50 is commonly meant the midpoint of the dose-response relation. Lower therefore signals greater potency.

Some results are limits rather than exact numbers.

Turning to `CCCCC(C)(O)C/C=C/[C@H]1[C@H](O)CC(=O)[C@@H]1C/C=C\C=C\CC(=O)OC` (stereo not given in full), the Ratio in test [1] is given as 1638. In test [2], this compound yielded a relative potency of 1. Further, the ED50 in test [3] amounted to 0.08 µg/kg.

In turn, `CCCCC(C)(O)C/C=C/[C@H]1[C@H](O)CC(=O)[C@@H]1CC#C/C=C/CC(=O)OC` (stereo not given in full) registered an ED50 in test [4] of more than 1 µg/kg.

With `CCCCC(C)(O)C/C=C/[C@H]1[C@H](O)CC(=O)[C@@H]1C/C=C\C=C/CC(=O)OC.CCCCC(C)(O)C/C=C/[C@H]1[C@H](O)CC(=O)[C@@H]1C/C=C\C=C\CC(=O)OC` (mixture of isomers), in test [1], the Ratio is given as 8025. Further, the relative potency in test [5] was determined as 0.95. This compound came in with an ED50 in test [3] of 0.08 µg/kg.

`CCCCC(C)(O)C/C=C/[C@H]1[C@H](O)CC(=O)[C@@H]1CCCCCCC(=O)OC` (stereo not given in full) [MISOPROSTOL]: in test [1], the Ratio is 1364. The compound also came in with a relative potency in test [6] of 0.26. For the same compound, in test [3], the 50% effect level (ED50) was put at a dose of 0.28 µg/kg.
